Results reported in ChEMBL document CHEMBL4706620, “Design, synthesis, biological activity evaluation of 3-(4-phenyl-1H-imidazol-2-yl)-1H-pyrazole derivatives as potent JAK 2/3 and aurora A/B kinases multi-targeted inhibitors” (Eur J Med Chem, 2021).

What was measured:
Aurora kinase A = target: T1, Aurora kinase A (Homo sapiens, UniProt O14965); assay: Inhibition of Aurora A (unknown origin) incubated for 40 mins in presence of ATP by Kinase-glo luminescence assay
T1 sequence (O14965 whole entry): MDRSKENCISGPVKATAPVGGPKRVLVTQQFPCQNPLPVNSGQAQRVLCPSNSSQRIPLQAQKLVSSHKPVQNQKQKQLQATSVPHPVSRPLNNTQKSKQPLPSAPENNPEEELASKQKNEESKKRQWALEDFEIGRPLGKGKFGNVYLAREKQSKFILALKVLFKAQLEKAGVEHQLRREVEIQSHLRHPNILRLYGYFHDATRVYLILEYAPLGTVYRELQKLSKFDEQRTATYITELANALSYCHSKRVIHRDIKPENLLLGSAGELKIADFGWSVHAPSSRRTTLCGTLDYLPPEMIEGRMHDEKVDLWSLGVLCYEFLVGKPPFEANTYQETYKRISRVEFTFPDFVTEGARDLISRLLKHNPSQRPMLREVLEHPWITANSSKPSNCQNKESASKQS

K562 [1] = assay: Antiproliferative activity against human K562 cells assessed as reduction in cell growth measured after 72 hrs by CCK8 assay; format: functional, cell-based; settings: K562, 72 h
HCT-116 [2] = assay: Antiproliferative activity against human HCT116 cells assessed as reduction in cell growth measured after 72 hrs by CCK8 assay; format: functional, cell-based; settings: HCT-116, 72 h
[3] = target: Tyrosine-protein kinase JAK2 (Homo sapiens, UniProt O60674); assay: Inhibition of JAK2 (unknown origin) incubated for 40 mins in presence of ATP by Kinase-glo luminescence assay
Tyrosine-protein kinase JAK2, sequence (O60674 whole entry): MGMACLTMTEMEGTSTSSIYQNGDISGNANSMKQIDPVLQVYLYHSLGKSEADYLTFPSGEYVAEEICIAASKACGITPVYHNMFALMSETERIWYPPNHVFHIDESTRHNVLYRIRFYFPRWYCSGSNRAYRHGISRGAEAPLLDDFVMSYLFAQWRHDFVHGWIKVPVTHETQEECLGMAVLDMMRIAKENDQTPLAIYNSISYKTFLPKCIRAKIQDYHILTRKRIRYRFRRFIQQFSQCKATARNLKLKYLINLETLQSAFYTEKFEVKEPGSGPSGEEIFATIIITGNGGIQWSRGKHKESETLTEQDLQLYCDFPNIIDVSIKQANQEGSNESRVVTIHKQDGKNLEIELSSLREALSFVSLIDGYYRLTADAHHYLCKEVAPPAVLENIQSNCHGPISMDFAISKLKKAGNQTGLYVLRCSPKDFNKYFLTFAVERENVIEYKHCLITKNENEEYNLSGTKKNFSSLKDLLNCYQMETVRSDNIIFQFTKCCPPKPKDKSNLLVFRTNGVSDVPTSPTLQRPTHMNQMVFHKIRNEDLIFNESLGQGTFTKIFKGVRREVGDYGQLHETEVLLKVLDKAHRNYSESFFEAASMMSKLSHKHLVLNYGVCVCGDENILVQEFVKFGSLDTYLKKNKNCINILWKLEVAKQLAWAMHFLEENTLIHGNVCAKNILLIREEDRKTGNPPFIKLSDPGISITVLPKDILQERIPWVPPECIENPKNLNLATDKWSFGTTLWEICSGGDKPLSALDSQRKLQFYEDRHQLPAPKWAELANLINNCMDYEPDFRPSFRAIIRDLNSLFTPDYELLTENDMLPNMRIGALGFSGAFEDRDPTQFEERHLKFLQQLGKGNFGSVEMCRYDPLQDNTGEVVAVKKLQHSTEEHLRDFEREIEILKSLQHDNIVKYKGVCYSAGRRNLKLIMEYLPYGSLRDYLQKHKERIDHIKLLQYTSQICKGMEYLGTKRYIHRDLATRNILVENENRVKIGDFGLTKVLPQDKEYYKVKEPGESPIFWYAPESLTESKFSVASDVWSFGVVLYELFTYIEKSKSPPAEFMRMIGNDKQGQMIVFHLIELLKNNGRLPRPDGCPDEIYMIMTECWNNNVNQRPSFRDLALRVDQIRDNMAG

[4] = target: T2, Tyrosine-protein kinase JAK3 (Homo sapiens, UniProt P52333); assay: Inhibition of JAK3 (unknown origin) incubated for 40 mins in presence of ATP by Kinase-glo luminescence assay
T2 sequence (P52333 whole entry): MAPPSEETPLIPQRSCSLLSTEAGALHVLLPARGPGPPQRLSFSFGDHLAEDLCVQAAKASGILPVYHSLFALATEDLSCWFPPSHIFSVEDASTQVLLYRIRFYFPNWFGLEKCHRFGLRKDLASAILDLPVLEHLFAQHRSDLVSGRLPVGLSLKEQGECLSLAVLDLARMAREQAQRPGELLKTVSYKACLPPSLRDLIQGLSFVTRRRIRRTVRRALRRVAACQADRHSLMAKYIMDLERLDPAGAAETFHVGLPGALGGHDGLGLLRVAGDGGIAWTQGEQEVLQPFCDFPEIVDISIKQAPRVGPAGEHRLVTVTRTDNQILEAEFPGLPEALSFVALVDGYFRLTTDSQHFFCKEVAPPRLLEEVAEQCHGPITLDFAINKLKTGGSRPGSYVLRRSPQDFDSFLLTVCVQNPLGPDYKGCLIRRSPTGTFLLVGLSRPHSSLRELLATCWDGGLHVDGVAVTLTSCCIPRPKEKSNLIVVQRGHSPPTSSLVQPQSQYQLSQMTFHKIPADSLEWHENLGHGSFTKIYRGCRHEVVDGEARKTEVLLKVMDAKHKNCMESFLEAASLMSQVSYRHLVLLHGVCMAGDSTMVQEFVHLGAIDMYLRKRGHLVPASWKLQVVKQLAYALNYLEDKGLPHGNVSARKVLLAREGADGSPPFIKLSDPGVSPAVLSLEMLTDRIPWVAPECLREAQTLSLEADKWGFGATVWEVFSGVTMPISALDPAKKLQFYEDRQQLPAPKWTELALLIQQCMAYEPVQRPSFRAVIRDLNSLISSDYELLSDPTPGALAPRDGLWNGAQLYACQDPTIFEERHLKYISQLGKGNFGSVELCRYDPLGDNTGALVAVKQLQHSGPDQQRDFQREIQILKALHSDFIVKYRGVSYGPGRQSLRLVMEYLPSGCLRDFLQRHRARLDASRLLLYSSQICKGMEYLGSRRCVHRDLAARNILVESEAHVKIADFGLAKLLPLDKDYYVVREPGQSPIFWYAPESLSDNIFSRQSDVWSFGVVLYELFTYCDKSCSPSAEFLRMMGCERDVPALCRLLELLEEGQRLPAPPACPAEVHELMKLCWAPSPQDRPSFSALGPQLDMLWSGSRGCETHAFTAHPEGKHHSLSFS

Aurora kinase B = Aurora kinase B (Homo sapiens, UniProt Q96GD4); assay: Inhibition of Aurora B (unknown origin) incubated for 40 mins in presence of ATP by Kinase-glo luminescence assay
Aurora kinase B, sequence (Q96GD4 whole entry): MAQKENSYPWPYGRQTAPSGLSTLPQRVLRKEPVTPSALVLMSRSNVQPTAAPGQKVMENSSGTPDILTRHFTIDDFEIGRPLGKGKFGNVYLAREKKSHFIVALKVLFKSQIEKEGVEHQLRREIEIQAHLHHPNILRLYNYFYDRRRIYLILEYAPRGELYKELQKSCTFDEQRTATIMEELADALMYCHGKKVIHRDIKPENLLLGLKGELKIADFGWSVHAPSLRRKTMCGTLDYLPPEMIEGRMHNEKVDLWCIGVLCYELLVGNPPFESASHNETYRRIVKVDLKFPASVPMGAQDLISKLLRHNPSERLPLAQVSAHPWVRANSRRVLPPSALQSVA
How it was run: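 Kinase reaction at 30 °C for 40 min in 40 mM Tris pH 7.4, 10 mM MgCl2, 0.1 mg/ml BSA, 1 mM DTT, 10 µM ATP, kinase plus substrate; compounds added from 10% DMSO dilutions (1% DMSO final). Remaining ATP measured by Kinase-Glo Plus luminescence; IC50 from nonlinear regression, normalized dose-response fit.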

Homo sapiens [5] = organism: Homo sapiens; assay: Selectivity for JAK2 (unknown origin) over Aurora B (unknown origin)
Homo sapiens [6] = organism: Homo sapiens; assay: Selectivity for JAK3 (unknown origin) over Aurora B (unknown origin)
Homo sapiens [7] = organism: Homo sapiens; assay: Selectivity for JAK2 (unknown origin) over Aurora A (unknown origin)
Homo sapiens [8] = organism: Homo sapiens; assay: Selectivity for JAK3 (unknown origin) over Aurora A (unknown origin)
K562 [9] = assay: Cell cycle arrest in human K562 cells assessed as accumulation of diploid cells at G2 phase at 10 uM incubated for 48 hrs by propidium iodide staining based flow cytometric analysis (reference value: 7.73 %); format: functional
K562 [10] = assay: Cell cycle arrest in human K562 cells assessed as accumulation of diploid cells at S phase at 10 uM incubated for 48 hrs by propidium iodide staining based flow cytometric analysis (reference value: 35.94 %); format: functional
HCT-116 [11] = assay: Cell cycle arrest in human HCT116 cells assessed as accumulation of diploid cells at G1 phase at 10 uM incubated for 48 hrs by propidium iodide staining based flow cytometric analysis (reference value: 77.62 %); format: functional
HCT-116 [12] = assay: Cell cycle arrest in human HCT116 cells assessed as accumulation of diploid cells at G2 phase at 10 uM incubated for 48 hrs by propidium iodide staining based flow cytometric analysis (reference value: 10.46 %); format: functional
HCT-116 [13] = assay: Cell cycle arrest in human HCT116 cells assessed as accumulation of diploid cells at S phase at 10 uM incubated for 48 hrs by propidium iodide staining based flow cytometric analysis (reference value: 11.92 %); format: functional
HCT-116 [14] = assay: Cell cycle arrest in human HCT116 cells assessed as accumulation at […] phase at 10 uM incubated for 48 hrs by propidium iodide staining based flow cytometric analysis (reference value: 2.01 %); format: functional

IC50 (Aurora kinase A) [nM]	IC50 (K562 [1]) [nM]	IC50 (HCT-116 [2]) [nM]	IC50 [3] [nM]	IC50 [4] [nM]	IC50 (Aurora kinase B) [nM]	SMILES	further results
2060	> 10000	1590	–	–	–	O=C(Nc1c[nH]nc1-c1nc(-c2ccc(CN3CCCCC3)cc2)c[nH]1)c1ccc(Cl)cc1	–
359	5650	> 10000	14	24	> 1000	COc1ccc(C(=O)Nc2c[nH]nc2-c2nc(-c3ccc(CN4CCOCC4)cc3)c[nH]2)cc1	Selectivity ratio (Homo sapiens [5]): 20; Selectivity ratio (Homo sapiens [6]): 20; Selectivity ratio (Homo sapiens [7]): 20; Selectivity ratio (Homo sapiens [8]): 20
1130	2500	> 10000	16	13	–	O=C(Nc1c[nH]nc1-c1nc(-c2ccc(CN3CCCCC3)cc2)c[nH]1)c1cccc(Cl)c1	Selectivity ratio (Homo sapiens [5]): 20; Selectivity ratio (Homo sapiens [6]): 20; Selectivity ratio (Homo sapiens [7]): 20; Selectivity ratio (Homo sapiens [8]): 20
145	10000	> 10000	8	23	–	Cc1nc(Cl)cc(Nc2c[nH]nc2-c2nc(-c3ccc(CN4CCOCC4)cc3)c[nH]2)n1	–
–	9880	16100	–	–	–	CSc1nc(Cl)c(C)c(Nc2c[nH]nc2-c2ncc(-c3ccc(OCCCN4CCOCC4)cc3)[nH]2)n1	–
2510	2630	> 10000	–	64	–	O=C(Nc1c[nH]nc1-c1nc(-c2ccc(CN3CCOCC3)cc2)c[nH]1)c1ccc(Cl)cc1	–
1520	> 10000	> 10000	–	–	–	COc1ccc(C(=O)Nc2c[nH]nc2-c2nc(-c3ccc(CN4CCCCC4)cc3)c[nH]2)cc1	–
–	> 10000	> 10000	–	–	–	O=C(Nc1c[nH]nc1-c1nc(-c2ccc(CN3CCOCC3)cc2)c[nH]1)c1ccccc1	–
–	–	–	–	–	62	O=C(Nc1c[nH]nc1-c1nc2ccc(CN3CCOCC3)cc2[nH]1)NC1CC1 [AT-9283]	Activity (K562 [9]): 14.99%; Activity (K562 [10]): 32.31%; Activity (HCT-116 [11]): 66.56%; Activity (HCT-116 [12]): 25.19%; Activity (HCT-116 [13]): 8.24%; Activity (HCT-116 [14]): 1.98%
466	4340	5210	1180	–	650	O=C(Nc1c[nH]nc1-c1nc(-c2ccc(CN3CCOCC3)cc2)c[nH]1)c1ccc([N+](=O)[O-])cc1	–
